Source: ChEMBL document CHEMBL5108076, “Target-Focused Library Design by Pocket-Applied Computer Vision and Fragment Deep Generative Linking” (J Med Chem, 2022)

What follows are compounds tested against CDK8/Cyclin C (Homo sapiens, UniProt P49336) (assay: Inhibition of Alexa fluor 647 labeled kinase tracer binding to human CDK8/cyclin C incubated for 1 hr by FRET based LanthaScreen Eu-Kinase binding assay).
Format: protein-complex assay

CDK8/Cyclin C, sequence (P49336 whole entry): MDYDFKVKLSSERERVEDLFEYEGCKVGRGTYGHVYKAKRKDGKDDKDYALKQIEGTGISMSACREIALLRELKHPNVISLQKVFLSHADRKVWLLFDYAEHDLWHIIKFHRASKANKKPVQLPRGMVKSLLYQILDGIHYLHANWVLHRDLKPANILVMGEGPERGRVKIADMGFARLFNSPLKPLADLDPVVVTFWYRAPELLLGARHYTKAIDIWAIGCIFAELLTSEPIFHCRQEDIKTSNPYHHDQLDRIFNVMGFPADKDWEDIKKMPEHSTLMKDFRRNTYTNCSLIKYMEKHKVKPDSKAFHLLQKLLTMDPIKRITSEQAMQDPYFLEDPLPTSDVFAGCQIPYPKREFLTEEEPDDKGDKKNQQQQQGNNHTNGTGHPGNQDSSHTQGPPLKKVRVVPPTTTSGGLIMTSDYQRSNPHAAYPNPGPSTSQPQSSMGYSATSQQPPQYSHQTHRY
CDK8/Cyclin C, sequence (P24863 whole entry, further chain): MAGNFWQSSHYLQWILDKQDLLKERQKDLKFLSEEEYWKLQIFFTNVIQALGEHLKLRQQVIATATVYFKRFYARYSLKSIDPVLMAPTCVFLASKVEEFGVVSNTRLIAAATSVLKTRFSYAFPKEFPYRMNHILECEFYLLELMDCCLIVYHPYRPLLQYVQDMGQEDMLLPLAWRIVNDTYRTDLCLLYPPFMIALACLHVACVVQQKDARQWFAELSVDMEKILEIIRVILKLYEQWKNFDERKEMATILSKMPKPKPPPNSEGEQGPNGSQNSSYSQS

IC50 [nM]	SMILES
> 25000	CCOc1ccc(C(=O)Oc2cncc(C3CCN(c4ccccc4)CC3)c2)cc1
6.4	CCOc1ccc(C(=O)Oc2cnccc2-c2cnn(-c3ccccc3)c2)cc1
> 25000	CCOc1ccc(C(=O)Oc2cncc(NC(=O)Nc3ccccc3)c2)cc1
355	CCOc1ccc(C(=O)Oc2cnccc2NC(=O)Nc2ccccc2)cc1
144	CCOc1ccc(C(=O)Oc2cnccc2C2CCN(c3ccccc3)CC2)cc1
377	CCOc1ccc(C(=O)Oc2cccnc2)cc1
> 25000	CCOc1ccc(C(=O)Oc2cncc(-c3cnn(-c4ccccc4)c3)c2)cc1

These compounds were tested against CDK8/Cyclin C (Homo sapiens) (UniProt P49336+P24863) (assay: Inhibition of Alexa fluor 647 labeled kinase tracer binding to human CDK8/cyclin C at 10 uM incubated for 1 hr by FRET based LanthaScreen Eu-Kinase binding assay relative to control).
Format: protein-complex assay
How it was run: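 Tagged CDK8/CyclinC (5 nM final) with biotin anti-His antibody and Eu-streptavidin; competitor at 10 μM; Alexa Fluor 647 tracer 236 (Kd 8 nM) at 10 nM final. Buffer: HEPES 50 mM pH 7.5, MgCl2 10 mM, EGTA 1 mM, Brij-35 0.01%. Incubated 1 h at room temperature. TR-FRET read with excitation at 337 nm and emission at 665/620 nm. Mean ± SEM of two independent experiments.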

inhibition [%]	SMILES
> 50	Cc1ccc(SC(C)C(=O)NCc2cccnc2)cc1 (stereo not drawn)
> 50	COc1ccc(OC(=O)c2cccnc2)cc1
> 50	CCOc1ccc(C(=O)Oc2cccnc2)cc1
> 50	O=C(Nc1ccncc1)c1ccncc1
> 50	COc1ccc(C(O)Cc2cccnc2)cc1 (stereo not drawn)
> 50	c1ccc(COc2ccc(OCc3ccccn3)cc2)nc1
